In brackets after ≈: the same amount, converted by molar mass.
Columns and labels:
Type in all cases: functional
[1] = test system: Cryptococcus neoformans; assay: Antimicrobial activity against Cryptococcus neoformans H99 assessed as reduction in […] growth and measured for 48 hrs by resazurin dye based broth microdilution method
How it was run: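 Cells from overnight growth diluted to ~1 × 10^5 CFU/mL in sabouraud dextrose broth. Compounds from 10 mg/mL DMSO stocks tested at 0.048–100 μg/mL. Plates incubated standing at 37 °C for 48 h, then resazurin added for a further 24 h. MIC taken from colour change.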

[2] = test system: Staphylococcus aureus; assay: Antimicrobial activity against Staphylococcus aureus JE2 ssessed as reduction in bacterial growth and measured for 24 hrs by resazurin dye based broth microdilution method
How it was run: (§1)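 Overnight cultures diluted to ~1 × 10^5 CFU/mL and exposed to compounds (DMSO stocks at 10 mg/mL) over 0.048–100 μg/mL final. Incubated standing in lysogeny broth at 37 °C for 24 h. Resazurin then added, 1 h further incubation, and MIC read from colour change.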

[3] = test system: Pseudomonas aeruginosa; assay: Antimicrobial activity against Pseudomonas aeruginosa PA14 assessed as reduction in bacterial growth and measured for 24 hrs by resazurin dye based broth microdilution method; how it was run: as §1

Compound	MIC [1]	MIC [2]	MIC [3]
Cc1ccc2c(c1)[C@H]([C@@H](C)C=O)CC[C@H]2C	100 µg/mL (≈ 462 µM)	> 100 µg/mL	> 100 µg/mL
COC=C[C@H](C)[C@@H]1CC[C@@H](C)[C@@H]2CCC(C)=C[C@@H]21 (mixture of isomers)	50 µg/mL	12.5 µg/mL	> 100 µg/mL
C#COC(=O)[C@H](C)[C@@H]1CC[C@@H](C)[C@@H]2CCC(C)=C[C@@H]21	> 100 µg/mL	> 100 µg/mL	> 100 µg/mL
CC1=C[C@H]2[C@@H](C=C1)[C@H](C)CC[C@H]2[C@@H](C)CO	25 µg/mL (≈ 113 µM)	50 µg/mL (≈ 227 µM)	> 100 µg/mL
Cc1ccc2c(c1)[C@H]([C@@H](C)C(=O)O)CC[C@H]2C	100 µg/mL (≈ 430 µM)	> 100 µg/mL	> 100 µg/mL
CC1=CC2=C([C@@H](C)C(=O)O)CC[C@@H](C)[C@@H]2CC1	> 100 µg/mL	> 100 µg/mL	> 100 µg/mL
CC1=C[C@H]2[C@@H](CC1)[C@H](C)CC[C@H]2[C@@H](C)CCC=O	> 100 µg/mL	> 100 µg/mL	> 100 µg/mL
CC(=O)OCCC[C@H](C)[C@@H]1CC[C@@H](C)[C@@H]2C[C@@H](O)C(C)=C[C@@H]21	25 µg/mL (≈ 81 µM)	> 100 µg/mL	> 100 µg/mL
CC1=C[C@H]2[C@@H](CC1)[C@H](C)CC[C@H]2[C@@H](C)C(=O)O	25 µg/mL (≈ 106 µM)	100 µg/mL (≈ 423 µM)	> 100 µg/mL
CC1=C[C@H]2[C@@H](CC1)[C@H](C)CC[C@H]2[C@@H](C)C=O	12.5 µg/mL (≈ 56.7 µM)	> 100 µg/mL	> 100 µg/mL
C[C@@H]1[C@H](O)[C@@H](C)/C=C/C=C/C=C/C=C/C=C/C=C/C=C/[C@H](O[C@@H]2O[C@H](C)[C@@H](O)[C@H](N)[C@@H]2O)C[C@@H]2O[C@](O)(C[C@@H](O)C[C@@H](O)[C@H](O)CC[C@@H](O)C[C@@H](O)CC(=O)O[C@H]1C)C[C@H](O)[C@H]2C(=O)O [AMPHOTERICIN B]	< 0.048 µg/mL		
Cc1ccc2c(c1)C([C@@H](C)CO)=CC[C@H]2C	50 µg/mL (≈ 231 µM)	100 µg/mL (≈ 462 µM)	> 100 µg/mL
CC1=C[C@H]2[C@@H](C=C1)[C@H](C)CC[C@H]2[C@@H](C)C(=O)O	100 µg/mL (≈ 427 µM)	> 100 µg/mL	> 100 µg/mL
CO[C@@H]1[C@@H](OC(N)=O)[C@@H](O)[C@H](Oc2ccc3c(O)c(NC(=O)c4ccc(O)c(CC=C(C)C)c4)c(=O)oc3c2C)OC1(C)C [NOVOBIOCIN]		< 0.19 µg/mL	
CC1C[C@@H]2OO[C@H]1[C@@H]1[C@H]([C@@H](C)C(=O)O)CC[C@@H](C)[C@@H]12 (stereo partly specified)	> 100 µg/mL	> 100 µg/mL	> 100 µg/mL
CC1=C[C@H]2[C@@H](CC1)[C@@H]([C@H](C)C(=O)OCc1cn(CCOCCOCCOCNS(=O)(=O)c3ccc(C4=c5cc6c7c(c5Oc5c4cc4c8c5CCCN8CCC4)CCC[N+]=7CCC6)c(S(=O)(=O)[O-])c3)nn1)CC[C@@H]2C	> 50 µg/mL	> 50 µg/mL	> 50 µg/mL
CC1=C[C@H]2[C@@H](C=C1)[C@H](C)CC[C@H]2[C@@H](C)C=O	> 100 µg/mL	> 100 µg/mL	> 100 µg/mL
CC1=C[C@H]2[C@@H](C=C1)[C@H](C)CC[C@H]2[C@@H](C)CCCO	> 100 µg/mL	50 µg/mL (≈ 201 µM)	> 100 µg/mL
CC(C)=CCC[C@H](C)[C@@H]1CC[C@@H](C)c2ccc(C)cc21	> 100 µg/mL	> 100 µg/mL	> 100 µg/mL
CC(=O)OCCC[C@H](C)[C@@H]1CC[C@@H](C)[C@@H]2CCC(C)=C[C@@H]21	12.5 µg/mL (≈ 42.7 µM)	> 100 µg/mL	> 100 µg/mL
CC(C)=CC=C[C@H](C)[C@@H]1CC[C@@H](C)c2ccc(C)cc21	> 100 µg/mL	> 100 µg/mL	> 100 µg/mL
GENTAMICIN	6.25 µg/mL	6.25 µg/mL	0.39 µg/mL
C[C@@H]1CC[C@H]2[C@@H](C)C(=O)O[C@@H]3O[C@@]4(C)CC[C@@H]1[C@]32OO4 [ARTEMISININ]	100 µg/mL (≈ 354 µM)	> 100 µg/mL	> 100 µg/mL
CC1=C[C@H]2[C@@H](CC1)[C@H](C)CC[C@H]2[C@@H](C)CCCO	> 100 µg/mL	12.5 µg/mL (≈ 49.9 µM)	> 100 µg/mL
Cc1ccc2c(c1)[C@H]([C@@H](C)CO)CC[C@H]2C	≥ 100 µg/mL	> 100 µg/mL	> 100 µg/mL
COC=CC[C@H](C)[C@@H]1CC[C@@H](C)[C@@H]2CCC(C)=C[C@@H]21 (mixture of isomers)	> 100 µg/mL	> 100 µg/mL	> 100 µg/mL
O=C(O)c1cn(C2CC2)c2cc(N3CCNCC3)c(F)cc2c1=O [CIPROFLOXACIN]		12.5 µg/mL (≈ 37.7 µM)	< 0.04 µg/mL

Source: ChEMBL document CHEMBL5120805, “Autoxidation of a C2-Olefinated Dihydroartemisinic Acid Analogue to Form an Aromatic Ring: Application to Serrulatene Biosynthesis” (2022)
